From ChEMBL document CHEMBL4732237, “Discovery of 4-alkoxy-2-aryl-6,7-dimethoxyquinolines as a new class of topoisomerase I inhibitors endowed with potent in vitro anticancer activity” (2021)

tested on: HL-60(TB); assay: Growth inhibition of human HL-60(TB) cells at 10 uM incubated for 48 hrs by sulforhodamine B assay relative to control; format: functional; conditions: read-out: GI
Method in brief: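 NCI-60 one-dose screen: same culture, 48 h drug exposure and SRB read-out. Reported as percent growth relative to no-drug control and to time-zero cell number; 0–100 means growth inhibition, below 0 means lethality.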

| Structure (SMILES) | inhibition of growth at 10 µM [%] |
| --- | --- |
| COc1cc2nc(-c3ccc(C(F)(F)F)cc3)cc(OCCN3CCOCC3)c2cc1OC | 13 |

tested on: K562; assay: Growth inhibition of human K562 cells at 10 uM incubated for 48 hrs by sulforhodamine B assay relative to control; format: functional; conditions: read-out: GI
Method in brief: (§1)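 NCI-60 single-dose screen. Cells were grown in RPMI 1640 with 5% FBS and 2 mM L-glutamine and plated 24 h before drug addition. Compound was added at one concentration in DMSO-derived medium and incubated for 48 h at 37 °C in 5% CO2. Read-out was SRB protein stain at 515 nm. Result is percent growth versus the no-drug control and the time-zero cell count; values below 0 indicate lethality.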

| Structure (SMILES) | inhibition of growth at 10 µM [%] |
| --- | --- |
| COc1cc2nc(-c3ccc(C(F)(F)F)cc3)cc(OCCN3CCOCC3)c2cc1OC | 13 |

tested on: SR; assay: Growth inhibition of human SR cells at 10 uM incubated for 48 hrs by sulforhodamine B assay relative to control; format: functional; conditions: read-out: GI
Method in brief: (§2)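 NCI one-dose screen. Cells grown in RPMI 1640 with 5% FBS and 2 mM L-glutamine, plated and incubated 24 h at 37 °C, 5% CO2. DMSO-dissolved drug added, then 48 h further incubation. Adherent cells fixed with cold TCA, suspension cells fixed after settling. Stained with 0.4% SRB, absorbance read at 515 nm. Reported as percent growth relative to no-drug control and time-zero cell number.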

| Structure (SMILES) | inhibition of growth at 10 µM [%] |
| --- | --- |
| COc1cc2nc(-c3ccc(C(F)(F)F)cc3)cc(OCCN3CCOCC3)c2cc1OC | 13 |

tested on: EKVX; assay: Growth inhibition of human EKVX cells at 10 uM incubated for 48 hrs by sulforhodamine B assay relative to control; format: functional; conditions: read-out: GI; method in brief: as §1

| Structure (SMILES) | inhibition of growth at 10 µM [%] |
| --- | --- |
| COc1cc2nc(-c3ccc(C(F)(F)F)cc3)cc(OCCN3CCOCC3)c2cc1OC | 13 |

tested on: HOP-62; assay: Growth inhibition of human HOP-62 cells at 10 uM incubated for 48 hrs by sulforhodamine B assay relative to control; format: functional; conditions: read-out: GI; method in brief: as §1

| Structure (SMILES) | inhibition of growth at 10 µM [%] |
| --- | --- |
| COc1cc2nc(-c3ccc(C(F)(F)F)cc3)cc(OCCN3CCOCC3)c2cc1OC | 13 |

tested on: HOP-92; assay: Growth inhibition of human HOP-92 cells at 10 uM incubated for 48 hrs by sulforhodamine B assay relative to control; format: functional; conditions: read-out: GI; method in brief: as §1

| Structure (SMILES) | inhibition of growth at 10 µM [%] |
| --- | --- |
| COc1cc2nc(-c3ccc(C(F)(F)F)cc3)cc(OCCN3CCOCC3)c2cc1OC | 13 |

tested on: NCI-H23; assay: Growth inhibition of human NCI-H23 cells at 10 uM incubated for 48 hrs by sulforhodamine B assay relative to control; format: functional; conditions: read-out: GI; method in brief: as §2

| Structure (SMILES) | inhibition of growth at 10 µM [%] |
| --- | --- |
| COc1cc2nc(-c3ccc(C(F)(F)F)cc3)cc(OCCN3CCOCC3)c2cc1OC | 13 |

tested on: NCI-H322M; assay: Growth inhibition of human NCI-H322M cells at 10 uM incubated for 48 hrs by sulforhodamine B assay relative to control; format: functional; conditions: read-out: GI; method in brief: as §2

| Structure (SMILES) | inhibition of growth at 10 µM [%] |
| --- | --- |
| COc1cc2nc(-c3ccc(C(F)(F)F)cc3)cc(OCCN3CCOCC3)c2cc1OC | 13 |

tested on: NCI-H460; assay: Growth inhibition of human NCI-H460 cells at 10 uM incubated for 48 hrs by sulforhodamine B assay relative to control; format: functional; conditions: read-out: GI; method in brief: as §2

| Structure (SMILES) | inhibition of growth at 10 µM [%] |
| --- | --- |
| COc1cc2nc(-c3ccc(C(F)(F)F)cc3)cc(OCCN3CCOCC3)c2cc1OC | 13 |

tested on: NCI-H522; assay: Growth inhibition of human NCI-H522 cells at 10 uM incubated for 48 hrs by sulforhodamine B assay relative to control; format: functional; conditions: read-out: GI; method in brief: as §2

| Structure (SMILES) | inhibition of growth at 10 µM [%] |
| --- | --- |
| COc1cc2nc(-c3ccc(C(F)(F)F)cc3)cc(OCCN3CCOCC3)c2cc1OC | 13 |

tested on: KM12; assay: Growth inhibition of human KM12 cells at 10 uM incubated for 48 hrs by sulforhodamine B assay relative to control; format: functional; conditions: read-out: GI; method in brief: as §1

| Structure (SMILES) | inhibition of growth at 10 µM [%] |
| --- | --- |
| COc1cc2nc(-c3ccc(C(F)(F)F)cc3)cc(OCCN3CCOCC3)c2cc1OC | 13 |

tested on: SW-620; assay: Growth inhibition of human SW-620 cells at 10 uM incubated for 48 hrs by sulforhodamine B assay relative to control; format: functional; conditions: read-out: GI
Method in brief: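 NCI one-dose screen across a 59-line panel. Cells were grown in RPMI 1640 with 5% FBS and 2 mM L-glutamine, plated and pre-incubated 24 h, then exposed to drug for 48 h at 37 °C, 5% CO2. Adherent cells were fixed with cold TCA (10% final), stained with 0.4% SRB in 1% acetic acid and read at 515 nm. Result is percent growth relative to no-drug control and time-zero cell count.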

| Structure (SMILES) | inhibition of growth at 10 µM [%] |
| --- | --- |
| COc1cc2nc(-c3ccc(C(F)(F)F)cc3)cc(OCCN3CCOCC3)c2cc1OC | 13 |

tested on: SF-268; assay: Growth inhibition of human SF-268 cells at 10 uM incubated for 48 hrs by sulforhodamine B assay relative to control; format: functional; conditions: read-out: GI; method in brief: as §2

| Structure (SMILES) | inhibition of growth at 10 µM [%] |
| --- | --- |
| COc1cc2nc(-c3ccc(C(F)(F)F)cc3)cc(OCCN3CCOCC3)c2cc1OC | 13 |

tested on: SF-539; assay: Growth inhibition of human SF-539 cells at 10 uM incubated for 48 hrs by sulforhodamine B assay relative to control; format: functional; conditions: read-out: GI; method in brief: as §2

| Structure (SMILES) | inhibition of growth at 10 µM [%] |
| --- | --- |
| COc1cc2nc(-c3ccc(C(F)(F)F)cc3)cc(OCCN3CCOCC3)c2cc1OC | 13 |

tested on: SNB-19; assay: Growth inhibition of human SNB-19 cells at 10 uM incubated for 48 hrs by sulforhodamine B assay relative to control; format: functional; conditions: read-out: GI; method in brief: as §2

| Structure (SMILES) | inhibition of growth at 10 µM [%] |
| --- | --- |
| COc1cc2nc(-c3ccc(C(F)(F)F)cc3)cc(OCCN3CCOCC3)c2cc1OC | 13 |

tested on: SNB-75; assay: Growth inhibition of human SNB-75 cells at 10 uM incubated for 48 hrs by sulforhodamine B assay relative to control; format: functional; conditions: read-out: GI; method in brief: as §2

| Structure (SMILES) | inhibition of growth at 10 µM [%] |
| --- | --- |
| COc1cc2nc(-c3ccc(C(F)(F)F)cc3)cc(OCCN3CCOCC3)c2cc1OC | 13 |

tested on: LOX IMVI; assay: Growth inhibition of human LOX IMVI cells at 10 uM incubated for 48 hrs by sulforhodamine B assay relative to control; format: functional; conditions: read-out: GI; method in brief: as §1

| Structure (SMILES) | inhibition of growth at 10 µM [%] |
| --- | --- |
| COc1cc2nc(-c3ccc(C(F)(F)F)cc3)cc(OCCN3CCOCC3)c2cc1OC | 13 |

tested on: Malme-3M; assay: Growth inhibition of human Malme-3M cells at 10 uM incubated for 48 hrs by sulforhodamine B assay relative to control; format: functional; conditions: read-out: GI; method in brief: as §2

| Structure (SMILES) | inhibition of growth at 10 µM [%] |
| --- | --- |
| COc1cc2nc(-c3ccc(C(F)(F)F)cc3)cc(OCCN3CCOCC3)c2cc1OC | 13 |
